According to ChEMBL document CHEMBL1151686, “Antimalarial activity enhancement in hydroxymethylcarbonyl (HMC) isostere-based dipeptidomimetics targeting malarial aspartic protease plasmepsin” (Bioorg Med Chem, 2008):

Tests used:
[1] = Cytotoxicity against rat L6 cells after 72 hrs by Alamar blue resazurin assay; format: cell-based; conditions: read-out: TD50
[2] = target: Protease (Human immunodeficiency virus 1) (UniProt Q9YQ12); experiment: Inhibition of recombinant HIV1 protease at 50 nM
In short: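 Recombinant HIV-1 PR (2 μg/mL stock) was mixed with inhibitor (500 nM solution in DMSO) in MES–NaOH pH 5.5 buffer containing DTT, EDTA and 1 M NaCl. The reaction was started with substrate H-Lys-Ala-Arg-Val-Tyr-Phe(p-NO₂)-Glu-Ala-Nle-NH₂ (1.0 mM solution) and run 15 min at 37 °C, then stopped with 1M HCl. The cleaved N-terminal fragment was quantified by reversed-phase C18 HPLC.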

[3] = test system: Plasmodium falciparum; experiment: Antimalarial activity against chloroquine-sensitive Plasmodium falciparum NF54 in type O+ human erythrocytes after 48 hrs as reduced [3H]hypoxanthine uptake; format: functional, organism-based
In short: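 NF54 parasites grown in 2.4% O+ human erythrocyte suspension in RPMI 1640 with 25 mM HEPES, 27 mM NaHCO3, 10% heat-inactivated O+ human serum, under 3% O2/4% CO2/93% N2. Compounds serially diluted in 0.2% DMSO medium, incubated with culture 48 h, then 0.6 μCi [3H]hypoxanthine added for 20 h. Harvested on glass filters, scintillation counted. IC50 from dose-response curves.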

[4] = target: Plasmepsin II (Plasmodium falciparum, UniProt P46925); experiment: Inhibition of Plasmodium falciparum plasmepsin-2
Plasmepsin II, sequence (P46925 whole entry): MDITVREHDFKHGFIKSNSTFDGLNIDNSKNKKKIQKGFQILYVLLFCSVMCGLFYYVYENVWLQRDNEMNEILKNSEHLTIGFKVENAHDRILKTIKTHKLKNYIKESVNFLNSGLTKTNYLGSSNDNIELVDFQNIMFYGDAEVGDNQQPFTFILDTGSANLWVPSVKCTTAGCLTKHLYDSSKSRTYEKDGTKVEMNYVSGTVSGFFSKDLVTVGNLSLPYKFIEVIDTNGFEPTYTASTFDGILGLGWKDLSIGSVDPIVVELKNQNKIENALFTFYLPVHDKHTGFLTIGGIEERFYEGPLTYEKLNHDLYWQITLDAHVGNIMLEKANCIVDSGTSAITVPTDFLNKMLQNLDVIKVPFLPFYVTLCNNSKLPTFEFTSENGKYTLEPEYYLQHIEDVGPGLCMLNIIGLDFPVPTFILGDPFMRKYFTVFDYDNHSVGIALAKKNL
In short: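 Plm II (400 nM) hydrolysis of chromogenic substrate H-Ala-Leu-Glu-Arg-Thr-Phe-Phe(p-NO2)-Ser-Phe-Pro-Thr-OH (163 μM) in 10 mM sodium formate pH 4.0, 2% DMSO, 25 °C, with increasing inhibitor. Rates fitted to tight-binding competitive inhibition equations for Ki.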

Protease (Human immunodeficiency virus 1), sequence (Q9YQ12 as listed by the source): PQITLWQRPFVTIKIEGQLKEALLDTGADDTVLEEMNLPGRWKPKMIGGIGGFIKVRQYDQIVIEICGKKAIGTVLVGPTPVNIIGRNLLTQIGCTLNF

| Structure (SMILES) | CC50 at 72 h [1] [µM] | inhibition [2] [%] | EC50 [3] [nM] | Ki [4] [nM] |
| --- | --- | --- | --- | --- |
| Cc1cc(F)cc(C)c1OCC(=O)N[C@@H](Cc1ccccc1)[C@H](O)C(=O)N1CSC(C)(C)[C@H]1C(=O)N[C@H]1c2ccccc2C[C@H]1O | 29 | 87 | 1400 | 19 |
| CC1(C)SCN(C(=O)[C@@H](O)[C@H](Cc2ccccc2)NC(=O)COc2ccc(CO)cc2)[C@@H]1C(=O)N[C@H]1c2ccccc2C[C@H]1O | > 120 | 37 | 1100 | 10 |
| Cc1cc(N(C)C)cc(C)c1OCC(=O)N[C@@H](Cc1ccccc1)[C@H](O)C(=O)N1CSC(C)(C)[C@H]1C(=O)N[C@H]1c2ccccc2C[C@H]1O | 45 | 86 | 1200 | 21 |
| COc1ccc(OCC(=O)N[C@@H](Cc2ccccc2)[C@H](O)C(=O)N2CSC(C)(C)[C@H]2C(=O)N[C@H]2c3ccccc3C[C@H]2O)cc1 | – | 38 | – | 479 |
| COc1cccc(OC)c1OCC(=O)N[C@@H](Cc1ccccc1)[C@H](O)C(=O)N1CSC(C)(C)[C@H]1C(=O)N[C@H]1c2ccccc2C[C@H]1O | – | 54 | – | 782 |
| CCCCNc1cc(C)c(OCC(=O)N[C@@H](Cc2ccccc2)[C@H](O)C(=O)N2CSC(C)(C)[C@H]2C(=O)N[C@H]2c3ccccc3C[C@H]2O)c(C)c1 | 22 | 85 | 540 | 30 |
| CCNc1cc(C)c(OCC(=O)N[C@@H](Cc2ccccc2)[C@H](O)C(=O)N2CSC(C)(C)[C@H]2C(=O)N[C@H]2c3ccccc3C[C@H]2O)c(C)c1 | 64 | 84 | 720 | 7 |
| CC(C)c1cccc(C(C)C)c1OCC(=O)N[C@@H](Cc1ccccc1)[C@H](O)C(=O)N1CSC(C)(C)[C@H]1C(=O)N[C@H]1c2ccccc2C[C@H]1O | 6.3 | 0 | 2900 | 23 |
| Cc1cc(NCc2ccccn2)cc(C)c1OCC(=O)N[C@@H](Cc1ccccc1)[C@H](O)C(=O)N1CSC(C)(C)[C@H]1C(=O)N[C@H]1c2ccccc2C[C@H]1O | > 120 | 91 | 300 | 10 |
| CC1(C)SCN(C(=O)[C@@H](O)[C@H](Cc2ccccc2)NC(=O)COc2ccccc2O)[C@@H]1C(=O)N[C@H]1c2ccccc2C[C@H]1O | – | 34 | – | 112 |
| Cc1cc(O)cc(C)c1OCC(=O)N[C@@H](Cc1ccccc1)[C@H](O)C(=O)N1CSC(C)(C)[C@H]1C(=O)N[C@H]1c2ccccc2C[C@H]1O | – | 98 | 3300 | 5 |
| CC1(C)SCN(C(=O)[C@@H](O)[C@H](Cc2ccccc2)NC(=O)COc2ccc(N)cc2)[C@@H]1C(=O)N[C@H]1c2ccccc2C[C@H]1O | – | 27 | > 8000 | 28 |
| COc1ccccc1OCC(=O)N[C@@H](Cc1ccccc1)[C@H](O)C(=O)N1CSC(C)(C)[C@H]1C(=O)N[C@H]1c2ccccc2C[C@H]1O | – | 27 | – | 153 |
| CC1(C)SCN(C(=O)[C@@H](O)[C@H](Cc2ccccc2)NC(=O)COc2ccccc2CO)[C@@H]1C(=O)N[C@H]1c2ccccc2C[C@H]1O | – | 61 | – | 132 |
| CC1(C)SCN(C(=O)[C@@H](O)[C@H](Cc2ccccc2)NC(=O)COc2ccc([N+](=O)[O-])cc2)[C@@H]1C(=O)N[C@H]1c2ccccc2C[C@H]1O | 63 | 53 | 4200 | 25 |
| CC1(C)SCN(C(=O)[C@@H](O)[C@H](Cc2ccccc2)NC(=O)COc2c(F)cccc2F)[C@@H]1C(=O)N[C@H]1c2ccccc2C[C@H]1O | 55 | 58 | 3300 | 14 |
| CC1(C)SCN(C(=O)[C@@H](O)[C@H](Cc2ccccc2)NC(=O)COc2ccc(O)cc2)[C@@H]1C(=O)N[C@H]1c2ccccc2C[C@H]1O | – | 31 | > 8000 | 10 |

| Structure (SMILES) | CC50 at 72 h [1] [µM] | inhibition [2] [%] | EC50 [3] [nM] | Ki [4] [nM] |
| --- | --- | --- | --- | --- |
| CC1(C)SCN(C(=O)[C@@H](O)[C@H](Cc2ccccc2)NC(=O)COc2cccc(N)c2)[C@@H]1C(=O)N[C@H]1c2ccccc2C[C@H]1O | – | 29 | > 8000 | 29 |
| Cc1ccccc1OCC(=O)N[C@@H](Cc1ccccc1)[C@H](O)C(=O)N1CSC(C)(C)[C@H]1C(=O)N[C@H]1c2ccccc2C[C@H]1O | – | 72 | – | 145 |
| CC1(C)SCN(C(=O)[C@@H](O)[C@H](Cc2ccccc2)NC(=O)COc2ccccc2N)[C@@H]1C(=O)N[C@H]1c2ccccc2C[C@H]1O | – | 62 | – | 126 |
| Cc1ccc(OCC(=O)N[C@@H](Cc2ccccc2)[C@H](O)C(=O)N2CSC(C)(C)[C@H]2C(=O)N[C@H]2c3ccccc3C[C@H]2O)cc1 | – | 27 | > 8000 | 55 |
| CNc1cc(C)c(OCC(=O)N[C@@H](Cc2ccccc2)[C@H](O)C(=O)N2CSC(C)(C)[C@H]2C(=O)N[C@H]2c3ccccc3C[C@H]2O)c(C)c1 | > 120 | 91 | 450 | 25 |
| Cc1cc(NCc2cccnc2)cc(C)c1OCC(=O)N[C@@H](Cc1ccccc1)[C@H](O)C(=O)N1CSC(C)(C)[C@H]1C(=O)N[C@H]1c2ccccc2C[C@H]1O | > 120 | 91 | 500 | 21 |
| Cc1cc(NCc2ccncc2)cc(C)c1OCC(=O)N[C@@H](Cc1ccccc1)[C@H](O)C(=O)N1CSC(C)(C)[C@H]1C(=O)N[C@H]1c2ccccc2C[C@H]1O | > 120 | 91 | 490 | 6 |
| CC1(C)SCN(C(=O)[C@@H](O)[C@H](Cc2ccccc2)NC(=O)COc2cccc([N+](=O)[O-])c2)[C@@H]1C(=O)N[C@H]1c2ccccc2C[C@H]1O | 58 | 12 | 2800 | 38 |
| CC1(C)SCN(C(=O)[C@@H](O)[C@H](Cc2ccccc2)NC(=O)COc2c(Cl)cccc2Cl)[C@@H]1C(=O)N[C@H]1c2ccccc2C[C@H]1O | – | 95 | 5200 | 39 |
| CC1(C)SCN(C(=O)[C@@H](O)[C@H](Cc2ccccc2)NC(=O)COc2cccc(O)c2)[C@@H]1C(=O)N[C@H]1c2ccccc2C[C@H]1O | – | 13 | > 8000 | 10 |
| CCCCCNc1cc(C)c(OCC(=O)N[C@@H](Cc2ccccc2)[C@H](O)C(=O)N2CSC(C)(C)[C@H]2C(=O)N[C@H]2c3ccccc3C[C@H]2O)c(C)c1 | 12 | 78 | 430 | 26 |
| COc1cccc(OCC(=O)N[C@@H](Cc2ccccc2)[C@H](O)C(=O)N2CSC(C)(C)[C@H]2C(=O)N[C@H]2c3ccccc3C[C@H]2O)c1 | – | 10 | > 8000 | 4 |
| Cc1cc(N)cc(C)c1OCC(=O)N[C@@H](Cc1ccccc1)[C@H](O)C(=O)N1CSC(C)(C)[C@H]1C(=O)N[C@H]1c2ccccc2C[C@H]1O | – | 96 | – | 23 |
| CC1(C)SCN(C(=O)[C@@H](O)[C@H](Cc2ccccc2)NC(=O)COc2cccc(CO)c2)[C@@H]1C(=O)N[C@H]1c2ccccc2C[C@H]1O | – | 24 | > 8000 | 9 |
| Cc1cccc(C)c1OCC(=O)N[C@@H](Cc1ccccc1)[C@H](O)C(=O)N1CSC(C)(C)[C@H]1C(=O)N[C@H]1c2ccccc2C[C@H]1O | – | 98 | – | – |
| CC1(C)SCN(C(=O)[C@@H](O)[C@H](Cc2ccccc2)NC(=O)COc2ccccc2[N+](=O)[O-])[C@@H]1C(=O)N[C@H]1c2ccccc2C[C@H]1O | – | 9 | – | 55 |
| Cc1cccc(OCC(=O)N[C@@H](Cc2ccccc2)[C@H](O)C(=O)N2CSC(C)(C)[C@H]2C(=O)N[C@H]2c3ccccc3C[C@H]2O)c1 | – | 13 | > 8000 | 42 |
